Substitutions are numbered along the chain they refer to. Where two headings read alike, the source gives them in different places.
Tests used:
Format in all cases: biochemical
[1] = target: T1, wild-type bovine olfactory CNG channel (α3 subunit) (Bos taurus, UniProt Q03041); assay: External Ca2+ blockage of single-channel current, outside-out patches; details: for effect on single-channel current: 5 μM cGMP; for n (single-channel Ca2+ blockage): Fig. 7 patch
T1 sequence (Q03041 1-663): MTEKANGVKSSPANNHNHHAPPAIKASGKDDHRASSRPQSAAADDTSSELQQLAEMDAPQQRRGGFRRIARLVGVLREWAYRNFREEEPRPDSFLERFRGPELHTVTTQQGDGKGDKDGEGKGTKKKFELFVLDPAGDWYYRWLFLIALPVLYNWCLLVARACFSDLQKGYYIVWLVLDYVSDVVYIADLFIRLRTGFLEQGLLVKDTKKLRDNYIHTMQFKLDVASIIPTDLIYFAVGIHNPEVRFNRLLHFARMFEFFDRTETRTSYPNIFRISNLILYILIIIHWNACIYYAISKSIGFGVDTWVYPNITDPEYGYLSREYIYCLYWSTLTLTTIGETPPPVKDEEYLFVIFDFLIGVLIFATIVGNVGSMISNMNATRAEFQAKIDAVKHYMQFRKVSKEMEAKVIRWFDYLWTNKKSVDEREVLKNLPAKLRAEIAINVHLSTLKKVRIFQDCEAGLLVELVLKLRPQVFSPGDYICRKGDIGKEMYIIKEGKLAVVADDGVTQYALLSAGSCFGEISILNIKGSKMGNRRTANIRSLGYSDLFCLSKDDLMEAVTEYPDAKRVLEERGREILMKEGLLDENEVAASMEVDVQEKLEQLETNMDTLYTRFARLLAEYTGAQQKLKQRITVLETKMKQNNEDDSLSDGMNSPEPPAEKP
Procedure, shortened: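 Outside-out oocyte patches with cGMP in the pipette (wild-type 5 μM, E340G 1 mM) and increasing external Ca2+. Single-channel currents at +80 and −80 mV, filtered at 2 kHz, sampled at 10 kHz. Amplitudes from all-points histograms (30 s) fitted with summed Gaussians, normalised to divalent-free current, Hill-fitted for Ki and n. Two further patches per channel type.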

[2] = target: T2, E340Q mutant bovine olfactory CNG channel (Bos taurus, UniProt Q03041, E340Q)
T2 sequence (Q03041 1-663 E340Q): T1 sequence (Q03041 1-663) with E340Q

[3] = target: T2, E340Q mutant bovine olfactory CNG channel; assay: Estimate from current variance versus mean amplitude of macroscopic currents; details: estimated from variance/mean at various cGMP concentrations
Procedure, shortened: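 Single-channel amplitude not directly measurable. Assuming a single open state, current amplitude and maximal open probability were estimated from the relation between current variance and mean amplitude of macroscopic currents recorded at various cGMP concentrations, in patches from mRNA-injected Xenopus oocytes.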

[4] = target: T3, E340D mutant bovine olfactory CNG channel (Bos taurus, UniProt Q03041, E340D); details: cGMP
T3 sequence (Q03041 1-663 E340D): T1 sequence (Q03041 1-663) with E340D

effect on single-channel current ([1]; 50 μM external Ca2+, −80 mV)	effect on single-channel current ([1]; 1 mM external Ca2+, −80 mV)	n (single-channel Ca2+ blockage) ([1]; +80 mV)	n (single-channel Ca2+ blockage) ([1]; −80 mV)	n(−80 mV), Hill coefficient ([2]; cGMP)	I(−80 mV)/I(+80 mV) ([2]; cGMP-gated current)	EC50 ([2]; read-out: K 1/2, cGMP, +80 mV)	EC50 ([2]; read-out: K 1/2, cGMP, −80 mV)	EC50 ([2]; read-out: K 1/2,cG, −80 mV, single patch, Fig. 1 fit)	n cG ([2]; −80 mV, single patch, Fig. 1 fit)	maximal open probability [3]	P max (+80 mV) [4]	P max (−80 mV) [4]	L, equilibrium gating constant ([4]; allosteric model fit, mean ± SD)	SMILES
partial blockage	no current was detected	1	1.1	–	–	–	–	–	–	–	–	–	–	[Ca+2] [Ca^2+]
–	–	–	–	2.7 ± 0.5	0.19 ± 0.06	4 ± 1.2 µM	5.6 ± 1.7 µM	4.8 µM	2.4	0.9	0.985 ± 0.007	0.987 ± 0.007	66 ± 15	Nc1nc2c(ncn2[C@@H]2O[C@@H]3COP(=O)(O)O[C@H]3[C@H]2O)c(=O)[nH]1 [cGMP]

From publication PMC2233693 (The Journal of General Physiology, 2000)
